Experimental data taken from ChEMBL document CHEMBL3525963, “Tissue distribution and elimination of [14C]apixaban in rats” (Drug Metab Dispos, 2011).

What was measured:
Conditions in all cases: in vivo
Spleen [1] = assay: Biodistribution in male Sprague-Dawley rat spleen at 5 mg/kg, po administered as single dose measured after 72 hrs; assay type: ADME, organism-based; parameters: dose 5 mg/kg, dosed compound name [14C]-apixaban, route oral
Method in brief: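 Fasted male SD rats (225-252 g) each received one oral gavage dose of [14C]apixaban, 5 mg/kg (100 μCi/kg), in 0.5% Tween 80/Labrafil vehicle. One rat was killed per time point, from 0.5 to 168 h. Frozen carcasses were cut into 40 µm sagittal whole-body sections and read by QWBA phosphor imaging against [14C]glucose calibrants. Results are in µg apixaban eq/g; BLQ <0.037 µg eq/g.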

Liver = assay: Biodistribution in pregnant Sprague-Dawley rat liver at 5 mg/kg, po administered as single dose measured after 0.5 hrs; assay type: ADME, organism-based; parameters: dose 5 mg/kg, dosed compound name [14C]-apixaban, route oral
Method in brief: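 Fasted pregnant SD rats (n=6, 270-319 g) each received one oral gavage dose of [14C]apixaban, 5 mg/kg (100 μCi/kg), in 0.5% Tween 80/Labrafil. One rat was killed at each of 0.5, 1, 4, 8, 24 and 48 h. Carcasses were frozen in hexane/dry ice, cut into 40 µm sagittal sections, exposed to phosphor plates and quantified against [14C]glucose standards as µg eq/g. LLOQ was 0.037 µg eq/g.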

Lung = assay: Biodistribution in female Sprague-Dawley rat lung at 5 mg/kg, po administered as single dose measured after 0.5 hrs; assay type: ADME, organism-based; parameters: dose 5 mg/kg, dosed compound name [14C]-apixaban, route oral
Method in brief: (§1)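 [¹⁴C]Apixaban given by oral gavage at 5 mg/kg (100 μCi/kg) in 0.5% Tween 80 in Labrafil (1.0 mg/mL dosing solution) to rats fasted overnight through 4 h post-dose. One rat per time point; carcass frozen in hexane/dry ice. Quantitative whole-body autoradiography used 40 µm sagittal sections and a phosphor imaging plate calibrated with [¹⁴C]glucose standards (0.001–6.5 μCi/g). Read-out in µg eq apixaban/g; LLOQ 0.037 μg eq/g.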

Spleen [2] = assay: Biodistribution in female Sprague-Dawley rat spleen at 5 mg/kg, po administered as single dose measured after 24 hrs; assay type: ADME, organism-based; parameters: dose 5 mg/kg, dosed compound name [14C]-apixaban, route oral
Method in brief: (§2)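 Quantitative whole-body autoradiography was run after a single 5 mg/kg (100 μCi/kg) oral gavage to fasted female or pregnant SD rats, one rat per time point. Carcasses were frozen in hexane/dry ice, and 40 µm sagittal sections were dried at −20°C for at least 48 h. Sections were exposed to a phosphor plate alongside [14C]glucose standards (0.001–6.5 µCi/g). Results are µg eq/g, with LLOQ 0.037 µg eq/g.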

Rattus norvegicus [3] = assay: Biodistribution in male Sprague-Dawley rat pituitary gland at 5 mg/kg, po administered as single dose measured after 0.5 hrs; assay type: ADME, organism-based; parameters: dose 5 mg/kg, dosed compound name [14C]-apixaban, route oral
Adrenal gland = assay: Biodistribution in male Sprague-Dawley rat adrenal gland at 5 mg/kg, po administered as single dose measured after 8 hrs; assay type: ADME, organism-based; parameters: dose 5 mg/kg, dosed compound name [14C]-apixaban, route oral; method in brief: as §1
Blood = assay: Biodistribution in female Sprague-Dawley rat blood at 5 mg/kg, po administered as single dose measured after 8 hrs; assay type: ADME, organism-based; parameters: dose 5 mg/kg, dosed compound name [14C]-apixaban, route oral; method in brief: as §1
Rattus norvegicus [4] = assay: Biodistribution in male Sprague-Dawley rat pituitary gland at 5 mg/kg, po administered as single dose measured after 1 hr; assay type: ADME, organism-based; parameters: dose 5 mg/kg, dosed compound name [14C]-apixaban, route oral
Pancreas = assay: Biodistribution in pregnant Sprague-Dawley rat pancreas at 5 mg/kg, po administered as single dose measured after 24 hrs; assay type: ADME, organism-based; parameters: dose 5 mg/kg, dosed compound name [14C]-apixaban, route oral
Method in brief: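 Pregnant SD rats (270-319 g) were fasted overnight and given one oral gavage of 5 mg/kg (100 μCi/kg) in 0.5% Tween 80 in Labrafil. One rat was euthanized per time point (0.5, 1, 4, 8, 24, 48 h) and the carcass frozen. 40 µm sagittal sections were phosphor-imaged against [14C]glucose standards and results reported as µg eq/g; LLOQ 0.037 µg eq/g.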

Thymus = assay: Biodistribution in pregnant Sprague-Dawley rat thymus at 5 mg/kg, po administered as single dose measured after 0.5 hrs; assay type: ADME, organism-based; parameters: dose 5 mg/kg, dosed compound name [14C]-apixaban, route oral
Muscle tissue = assay: Biodistribution in female Sprague-Dawley rat muscle at 5 mg/kg, po administered as single dose measured after 4 hrs; assay type: ADME, organism-based; parameters: dose 5 mg/kg, dosed compound name [14C]-apixaban, route oral; method in brief: as §1
[5] = Drug excretion in Sprague-Dawley rat urine at 30 mg/kg, po administered as single dose after 0 to 168 hrs
Rattus norvegicus [6] = assay: Biodistribution in female Sprague-Dawley rat brown fat at 5 mg/kg, po administered as single dose measured after 8 hrs; assay type: ADME, organism-based, Brown adipose tissue; parameters: dose 5 mg/kg, dosed compound name [14C]-apixaban, route oral
Method in brief: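 [14C]apixaban (20 μCi/mL in dosing solution) in 0.5% Tween 80 in Labrafil given by oral gavage to fasted female rats, 206-213 g, at 100 μCi/kg. One rat per time point was euthanized and snap-frozen. Sagittal 40 µm whole-body sections were read by QWBA phosphor imaging against [14C]glucose standards. Results are in µg eq apixaban/g, with LLOQ 0.037 μg eq/g.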

Rattus norvegicus [7] = assay: Biodistribution in male Sprague-Dawley rat brown fat at 5 mg/kg, po administered as single dose measured after 0.5 hrs; assay type: ADME, organism-based, Brown adipose tissue; parameters: dose 5 mg/kg, dosed compound name [14C]-apixaban, route oral
Method in brief: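 Fasted male rats, 225-252 g, received [14C]apixaban by single oral gavage at 100 μCi/kg in 0.5% Tween 80/Labrafil. One rat was killed per time point and the carcass frozen. Tissue radioactivity was quantified by QWBA (40 µm sagittal sections, phosphor plate, [14C]glucose calibration) as µg eq apixaban/g, with LLOQ 0.037 μg eq/g.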

Rattus norvegicus [8] = assay: Biodistribution in male Sprague-Dawley rat salivary gland at 5 mg/kg, po administered as single dose measured after 1 hr; assay type: ADME, organism-based; parameters: dose 5 mg/kg, dosed compound name [14C]-apixaban, route oral
Spleen [9] = assay: Biodistribution in pregnant Sprague-Dawley rat spleen at 5 mg/kg, po administered as single dose measured after 1 hr; assay type: ADME, organism-based; parameters: dose 5 mg/kg, dosed compound name [14C]-apixaban, route oral
Spleen [10] = assay: Biodistribution in female Sprague-Dawley rat spleen at 5 mg/kg, po administered as single dose measured after 4 hrs; assay type: ADME, organism-based; parameters: dose 5 mg/kg, dosed compound name [14C]-apixaban, route oral; method in brief: as §1
[11] = Drug level in lactating Sprague-Dawley rat milk at 5 mg/kg, po administered as single dose after 6 hrs; assay type: ADME, organism-based; parameters: dose 5 mg/kg, dosed compound name [14C]-apixaban, route oral
Rattus norvegicus [12] = assay: Biodistribution in female Sprague-Dawley rat salivary gland at 5 mg/kg, po administered as single dose measured after 72 hrs; assay type: ADME, organism-based; parameters: dose 5 mg/kg, dosed compound name [14C]-apixaban, route oral; method in brief: as §2
Rattus norvegicus [13] = assay: Biodistribution in pregnant Sprague-Dawley rat placenta at 5 mg/kg, po administered as single dose measured after 1 hr; assay type: ADME, organism-based; parameters: dose 5 mg/kg, dosed compound name [14C]-apixaban, route oral
Rattus norvegicus [14] = assay: Biodistribution in fetal kidney of pregnant Sprague-Dawley rat at 5 mg/kg, po administered as single dose measured after 4 hrs; assay type: ADME, organism-based; parameters: dose 5 mg/kg, dosed compound name [14C]-apixaban, route oral
Method in brief: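 Pregnant rats, 270-319 g and fasted overnight, received [14C]apixaban by oral gavage at 100 μCi/kg in 0.5% Tween 80/Labrafil. One dam per time point was euthanized and frozen in hexane/dry ice. Fetal tissue radioactivity was measured by QWBA on 40 µm sagittal sections calibrated with [14C]glucose standards. Values are in µg eq/g, with LLOQ 0.037 μg eq/g.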

[15] = AUC (0 to t) in lactating Sprague-Dawley rat milk at 5 mg/kg, po administered as single dose; assay type: ADME, organism-based; parameters: dose 5 mg/kg, dosed compound name [14C]-apixaban, route oral
Method in brief: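 Fasted lactating SD rats received 5 mg/kg [14C]apixaban orally (formulation 5.0 mg/mL, 20 μCi/mL). Oxytocin was injected subcutaneously 15 min before collection, and 1 mL milk was taken under anesthesia by milking machine. Sampling was predose and at 0.5–24 h, 3 rats per time point. Plasma was obtained at 1300g for 10 min. Duplicate 50–100 µL aliquots were counted by LSC for 10 min. AUC was calculated in WinNonlin.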

Rattus norvegicus [16] = assay: Biodistribution in female Sprague-Dawley rat brown fat at 5 mg/kg, po administered as single dose measured after 72 hrs; assay type: ADME, organism-based, Brown adipose tissue; parameters: dose 5 mg/kg, dosed compound name [14C]-apixaban, route oral; method in brief: as §2

- Radiolabel recovery (Spleen [1]): Not detected assumed BLQ
- Radiolabel recovery (Liver): 6.77 ugequiv/g
- Radiolabel recovery (Lung): 0.43 ugequiv/g
- Radiolabel recovery (Spleen [2]): Not detected assumed BLQ
- Radiolabel recovery (Rattus norvegicus [3]): 0.26 ugequiv/g
- Radiolabel recovery (Adrenal gland): 0.17 ugequiv/g
- Radiolabel recovery (Blood): 0.17 ugequiv/g
- Radiolabel recovery (Rattus norvegicus [4]): 0.59 ugequiv/g
- Radiolabel recovery (Pancreas): Not detected assumed BLQ
- Radiolabel recovery (Thymus): 0.38 ugequiv/g
- Radiolabel recovery (Muscle tissue): 0.29 ugequiv/g
- Radiolabel recovery [5]: 14%
- Radiolabel recovery (Rattus norvegicus [6]): 0.17 ugequiv/g
- Radiolabel recovery (Rattus norvegicus [7]): 0.46 ugequiv/g
- Radiolabel recovery (Rattus norvegicus [8]): 0.72 ugequiv/g
- Radiolabel recovery (Spleen [9]): 0.51 ugequiv/g
- Radiolabel recovery (Spleen [10]): 0.45 ugequiv/g
- Radiolabel recovery [11]: 8.92 µg/mL
- Radiolabel recovery (Rattus norvegicus [12]): Not detected assumed BLQ
- Radiolabel recovery (Rattus norvegicus [13]): 0.74 ugequiv/g
- Radiolabel recovery (Rattus norvegicus [14]): 0.46 ugequiv/g
- AUCt [15]: 103000 ngequiv.hr/g
- Radiolabel recovery (Rattus norvegicus [16]): Not detected assumed BLQ
SMILES: COc1ccc(-n2nc(C(N)=O)c3c2C(=O)N(c2ccc(N4CCCC[14C]4=O)cc2)CC3)cc1
